In series [1] the test system is Mus musculus. Briefly: Anticonvulsant activity in mice using sc Met seizure test;Compound is neurotoxic at 5 mg/kg. The class given is functional, organism-based. Details: dose 5 mg/kg.
Series [2] relates to Mus musculus. Briefly: Anticonvulsant activity in mice using MES seizure test;Compound is neurotoxic at 30 mg/kg dose. Type of series: functional, organism-based. Details: dose 30 mg/kg.
For series [3], the system named is Mus musculus. Briefly: Anticonvulsant activity in mice using sc Met seizure test;Activity is determined at 4h. The class given is functional. The method in brief: (§1)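 Subcutaneous pentylenetetrazol at the CD99 convulsant dose was given to mice pretreated at 30–600 mg/kg, four per dose, with tests at 30 min and 4 h. Protection is the absence of even a threshold seizure (one clonic spasm episode of 5 s). ED50 is estimated graphically or determined at the time of peak effect; 95% limits are by Litchfield-Wilcoxon.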

In series [4] the test system is Mus musculus. The series is described as follows: Anticonvulsant activity in mice using MES seizure test;Compound is neurotoxic at 300 mg/kg dose. Type of series: functional, organism-based. Details: dose 300 mg/kg.
The nature of series [5]: Anticonvulsant activity expressed as toxic dose in rotarod test (0.5 hr) in mice. Type of series: toxicity, organism-based. The note with it: mouse, in vivo. In short, it runs like this:
(§2)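 Acute neurotoxicity in mice by rotorod test after injection at 30, 100, 300 and 600 mg/kg, read at 30 min and 4 h, four animals per dose. TD50 is the median neurotoxic dose, estimated graphically; where confidence limits are given they are 95% limits by the Litchfield-Wilcoxon method from additional ADD testing.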

Series [6] is filed under the species Mus musculus. Briefly: Anticonvulsant activity in mice using MES seizure test;Activity determined at time of peak effect (0.5 hr) and value ranges from (48-56). Type of series: functional. In short, it runs like this: (§3)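 Mice were injected at 30, 100, 300 and 600 mg/kg, four per dose, and tested at 30 min and 4 h. Protection means abolition of the hindlimb tonic extensor component of the maximal electroshock seizure (60 Hz alternating current, 50 mA, 0.2 s, corneal electrodes). ED50 was estimated graphically. Confirmed values carry Litchfield-Wilcoxon 95% confidence limits.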

Series [7] can be described thus: Anticonvulsant activity expressed as toxic dose in rotarod test (0.5 hr) in mice;Activity determined at time of peak effect (0.5 hr) and value ranges from(47-65). The class given is ADME, organism-based. Conditions: mouse, in vivo. The method in brief: (§4)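 Mice, rotorod test of acute neurotoxicity at 0.5 h. Doses 30, 100, 300 and 600 mg/kg, four animals per dose, with positives assessed by four more observations. Median neurotoxic dose (TD50) was estimated graphically from combined ADD and in-house screening. Where confirmed by further ADD testing, 95% confidence limits were calculated by Litchfield-Wilcoxon.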

Series [8] concerns Mus musculus. Briefly: Anticonvulsant activity in mice using sc Met seizure test. The class given is functional. The method in brief: (§5)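 Mice were dosed at 30, 100, 300 and 600 mg/kg, four per dose, and tested at 30 min and 4 h. Pentylenetetrazol was then given subcutaneously at its CD99. Protection means absence of even a threshold seizure (one clonic spasm of 5 s). ED50 was estimated graphically, some at peak-effect time or 4 h. Litchfield-Wilcoxon 95% limits apply where confirmed.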

For series [9], the species on record is Mus musculus. The series is described as follows: Anticonvulsant activity in mice using MES seizure test;NA means inactive. The class given is functional, organism-based. In short, it runs like this:
as §3

Series [10] is filed under the species Mus musculus. The series is described as follows: Anticonvulsant activity expressed as toxic dose in rotarod test (0.5 hr) in mice;NA means inactive. The class given is ADME, organism-based. The note with it: in vivo. The method in brief:
as §4
In general terms: In the rotarod test animals must keep their balance on a rotating rod.

Series [11] deals with Mus musculus. The series is described as follows: Anticonvulsant activity in mice using sc Met seizure test;NA means inactive. Type of series: functional, organism-based. The method in brief: as §5
For series [12], the species on record is Mus musculus. The series is described as follows: Anticonvulsant activity in mice using MES seizure test; determined at time of peak effect (0.5 hr). The class given is functional. In short, it runs like this:
as §3

In series [13] the test system is Mus musculus. The series is described as follows: Anticonvulsant activity in mice using sc Met seizure test;Activity determined at 4h. The class given is functional. The method in brief:
as §1

The subject of series [14] is Mus musculus. Briefly: Anticonvulsant activity in mice using MES seizure test;Compound is neurotoxic at 100 mg/kg. The class given is functional, organism-based. Details: dose 100 mg/kg.
A short description of series [15]: Anticonvulsant activity expressed as toxic dose in rotarod test (0.5 hr) in mice;Activity determined at time of peak effect (0.5 hr). Type of series: ADME, organism-based. Conditions: mouse, in vivo. The method in brief:
as §2

Series [16] deals with Mus musculus. The series is described as follows: Anticonvulsant activity expressed as toxic dose in rotarod test (0.5 hr) in mice;4 out of 4 mice died at 600 mg/kg; wild running and tonic extension convulsion at 300 mg/kg;NA means inactive. Type of series: ADME, organism-based. The note with it: in vivo. The method in brief: as §4
Series [17] relates to Mus musculus. The series is described as follows: Anticonvulsant activity in mice using sc Met seizure test;Activity determined at the time of peak effect (1hr) and value ranges from (26-62). Type of series: functional. In short, it runs like this:
as §1

The nature of series [18]: Anticonvulsant activity expressed as toxic dose in rotarod test (0.5 hr) in mice;Activity determined at the time of peak effect (0.5 hr) and value ranges from (126-147). The note with it: mouse, in vivo. The class given is ADME, organism-based. The method in brief:
as §2

The species entered for series [19] is Mus musculus. Briefly: Anticonvulsant activity in mice using MES seizure test. The class given is functional. In short, it runs like this: as §3
Series [20] concerns Mus musculus. Briefly: Anticonvulsant activity in mice using sc Met seizure test;Activity determined at time of peak effect (0.5 hr) and value ranges from(12-20). The class given is functional. In short, it runs like this:
as §1

The species named for series [21] is Mus musculus. The series is described as follows: Anticonvulsant activity in mice using MES seizure test;Activity determined at time of peak effect (0.5 hr) and value ranges from(48-55). The class given is functional.
Series [22] is described as follows: Anticonvulsant activity expressed as toxic dose in rotarod test (0.5 hr) in mice;Value ranges from(36-43). Type of series: ADME, organism-based. Conditions: mouse, in vivo. In short, it runs like this:
as §2

Molecules are shown by their SMILES. Activity calls are given as the source filed them.

From ChEMBL document CHEMBL1122451, “Synthesis of 3,4-dihydro-4-oxoquinazoline derivatives as potential anticonvulsants” (J Med Chem, 1983) come the findings set out here.

By ED50 is commonly meant the dose at which the effect has come halfway, by size or by number of responders. As to `Cc1nc2cccnc2c(=O)n1-c1ccc(Cl)cc1Cl`, the ED50 result in series [1] and in [2] was “inactive” throughout.

A word on the TD50: it is the dose at which the toxic effect under study appears in half of the subjects. The low end stands for greater toxicity, the high end for lower toxicity. With `Cc1nc2cccnc2c(=O)n1-c1ccc(C(F)(F)F)cc1`, the ED50 in [3] was found to be 90 mg/kg. Besides, the ED50 entry in [4] is “inactive”. In series [5], this compound yielded a TD50 at 0.5 h of 170 mg/kg.

In the case of `Cc1ccccc1-n1c(C)nc2ccccc2c1=O` [METHAQUALONE], the 50% effect level in series [6] (ED50) was put at a dose of 52 mg/kg. In addition, in [7], the TD50 at 0.5 h worked out at 55 mg/kg.

`Cc1cc2c(=O)n(-c3ccc(F)cc3)c(C)nc2c(C(=O)O)c1C` yielded an ED50 in series [8] of 440 mg/kg. In series [9], the ED50 entry was “inactive”. Besides, in series [10], the TD50 result was “Not Active”.

Turning to `Cc1nc2cccnc2c(=O)n1-c1cccc(C(F)(F)F)c1`, the ED50 entry in series [11] and in series [9] was “inactive” in each case. This compound registered a TD50 at 0.5 h in series [5] of 50 mg/kg.

Take `COC(=O)c1c(C)c(C)cc2c(=O)n(-c3ccccc3F)c(C)nc12`: the ED50 result in [11] and in [9] was “inactive” in each case. This compound also came in with a TD50 at 0.5 h in series [5] of 280 mg/kg.

In turn, `COC(=O)c1c(C)c(C)cc2c(=O)n(-c3ccccn3)c(C)nc12` registered an ED50 in series [12] of 52 mg/kg. In series [11], the ED50 entry was “inactive”. Besides, the TD50 result in [10] is “Not Active”.

`COC(=O)c1c(C)c(C)cc2c(=O)n(-c3ccccc3C)c(C)nc12`: it took a dose of 600 mg/kg to reach the 50% effect level in [8] (ED50). In series [9], the ED50 entry is “inactive”. The TD50 result in series [10] is reported as “Not Active”.

The compound `Cc1nc2cccnc2c(=O)n1-c1ccccc1C(F)(F)F` gave an ED50 in series [13] of 100 mg/kg. In addition, in [14], the ED50 entry is “inactive”. This compound had a TD50 at 0.5 h in series [15] of 100 mg/kg.

Regarding `Cc1cc2c(=O)n(-c3ccccn3)c(C)nc2c(C(=O)O)c1C`, the ED50 result in series [11] and in series [9] was “inactive” in each case. The TD50 entry in [16] is recorded as “Not Active”.

The compound `Cc1ccccc1-n1c(C)nc2ncccc2c1=O` yielded an ED50 in series [17] of 40 mg/kg. In series [4], the ED50 entry was “inactive”. Moreover, the TD50 at 0.5 h in [18] amounted to 137 mg/kg.

Regarding `COC(=O)c1c(C)c(C)cc2c(=O)n(-c3ccc(F)cc3)c(C)nc12`, the ED50 in [8] stood at 440 mg/kg; in [19] it was 600 mg/kg. In addition, the TD50 result in series [10] is listed as “Not Active”.

Regarding `Cc1ccccc1-n1c(C)nc2cccnc2c1=O`, the ED50 in series [20] is 16.5 mg/kg; in series [21], 52 mg/kg. Also, the TD50 at 0.5 h in [22] came to 40 mg/kg.

In the case of `COC(=O)c1c(C)c(C)cc2c(=O)n(-c3cccc(F)c3)c(C)nc12`, the ED50 in [8] worked out at 430 mg/kg. Besides, the ED50 result in series [9] is “inactive”. The TD50 at 0.5 h in series [5] stood at 540 mg/kg.
